ChEMBL document CHEMBL1125300, “Synthesis and biological activity of trans(+-)-N-methyl-2-(3-pyridyl)-2-tetrahydrothiopyrancarbothioamide 1-oxide (RP 49356) and analogues: a new class of potassium channel opener” (1992)

Assays:
Rattus norvegicus [1] = test: The compound was evaluated for hypotensive activity in anaesthetized Sprague Dawley rats on intravenous administration; type: functional
Summary of the method: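 Male Sprague Dawley rats (280–350 g), pentobarbitone 60 mg/kg ip, ventilated; carotid blood pressure recorded. 15-min iv infusion via jugular vein, one per rat, vehicle PEG 200 with 0.01 N HCl diluted 1:10 in saline. Max MBP change over ≥30 min; two or more doses in 3–4 rats; dose giving 30 mmHg fall by linear regression vs log dose.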

Rattus norvegicus [2] = species on record: Rattus norvegicus; test: In vitro inhibitory concentration producing 90% reduction in maximum contraction produced by KCl (20 mmol) in isolated aorta of rat.; type: functional
Summary of the method: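 Isolated aortic tissue recorded isometrically via force-displacement transducers; equilibrated 90 min at 2 g resting tension, contracted with 20 mmol KCl, then cumulative concentration-response relaxation, each concentration added once the prior maximal effect developed. Glibenclamide 5 μM tested for reversal of relaxation. Drugs dissolved in DMSO. Mean EC90 ± SEM, number of experiments given.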

Row | IC90 (Rattus norvegicus [2]; Rattus norvegicus, Aorta) [µM] | IC90 (Rattus norvegicus [2]) [µM] | Compound | ED30 (Rattus norvegicus [1]) [mg/kg]
1 | 1.6 |  | C/N=C(\S)[C@]1(c2cccc(C#N)c2)CCCC[S+]1[O-] (some centres not stated) | 0.63
2 | 10 |  | CC(C)/N=C(\S)[C@]1(c2cccnc2)CCCC[S+]1[O-] (some centres not stated) | 
3 | > 30 |  | CNC(=O)[C@]1(c2cccnc2)CCCC[S+]1[O-] (some centres not stated) | 
4 | 0.2 |  | CC1(C)Oc2ccc(C#N)cc2C(N2CCCC2=O)C1O (configuration not stated) [CROMAKALIM] | 0.06
5 | > 30 |  | C/N=C(\S)[C@]1(c2ccccn2)CCCC[S+]1[O-] (some centres not stated) | 
6 | > 30 |  | COC(=O)CC/N=C(\S)[C@]1(c2cccnc2)CCCC[S+]1[O-] (some centres not stated) | 
7 | 7 |  | C/N=C(\S)[C@]1(c2ccns2)CCCC[S+]1[O-] (some centres not stated) | 
8 | > 30 |  | [O-][S+]1CCCC[C@]1(CS)c1cccnc1 (some centres not stated) | 
9 | 25 |  | C/N=C(\S)[C@]1(c2ccncc2)CCCC[S+]1[O-] (some centres not stated) | 
10 | 0.6 |  | CCC/N=C(\S)[C@]1(c2cccnc2)CCCC[S+]1[O-] (some centres not stated) | 
11 | > 30 |  | CNC(=S)[C@]1(c2cccnc2)CCCC[S@+]1[O-] | 
12 | 0.4 |  | C/N=C(\S)[C@]1(c2cc(Cl)cc(Cl)c2)CCCC[S+]1[O-] (some centres not stated) | 
13 | 29 |  | C/N=C(\S)[C@]1(c2nc3ccccc3s2)CCCC[S+]1[O-] (some centres not stated) | 
14 | > 30 |  | [O-][S+]1CCCC[C@]1(/C(S)=N/c1ccccc1)c1cccnc1 (some centres not stated) | 
15 | > 30 |  | [O-][S+]1CCCC[C@]1(CO)c1cccnc1 (some centres not stated) | 
16 | > 30 |  | C/N=C(\S)[C@]1(c2cccnc2)OCCCS1 | 
17 | > 30 |  | C/N=C(\SC)[C@]1(c2cccnc2)CCCC[S+]1[O-] (some centres not stated) | 
18 | 0.3 |  | CC/N=C(\S)[C@]1(c2cccnc2)CCCC[S+]1[O-] (some centres not stated) | 0.15
19 | 0.3 |  | C/N=C(\S)[C@]1(c2ccc(Cl)c(Cl)c2)CCCC[S+]1[O-] (some centres not stated) | 1.28
20 |  | > 30 | C/N=C(/S)[C@]1(c2cccnc2)CCCC[S@@+]1[O-] (stereo in doubt; 8c) [APRIKALIM] | 
21 | 3 |  | C/N=C(\S)C1(c2cccnc2)CCCCC1 | 
22 | 2.8 |  | C/N=C(\S)[C@]1(c2ccc(Cl)cc2)CCCC[S+]1[O-] (some centres not stated) | 
23 | 0.3 |  | C/N=C(\S)[C@]1(c2ccc(Cl)nc2)CCCC[S+]1[O-] (some centres not stated) | 

Row | IC90 (Rattus norvegicus [2]; Rattus norvegicus, Aorta) [µM] | IC90 (Rattus norvegicus [2]) [µM] | Compound | ED30 (Rattus norvegicus [1]) [mg/kg]
24 | 0.8 |  | C/N=C(\S)[C@]1(c2cccc(C(F)(F)F)c2)CCCC[S+]1[O-] (some centres not stated) | 
25 | > 30 |  | C/N=C(\S)[C@]1(c2cccnc2)CCCCS1 | 1.5
26 | > 30 |  | O=C(O)CC/N=C(\S)[C@]1(c2cccnc2)CCCC[S+]1[O-] (some centres not stated) | 
27 |  | 0.4 | C/N=C(/S)[C@]1(c2cccnc2)CCCC[S@@+]1[O-] (stereo in doubt; 8b) [APRIKALIM] | 
28 | 0.06 |  | C/N=C(\S)[C@]1(c2cnc3ccccc3c2)CCCC[S+]1[O-] (some centres not stated) | 0.04
29 | 12 |  | C/N=C(\S)[C@]1(c2ccc(-c3ccccc3)cc2)CCCC[S+]1[O-] (some centres not stated) | 
30 | 30 |  | C/N=C(\S)C1(c2cccnc2)CCCC1 | 
31 | 9.5 |  | C/N=C(\S)[C@]1(c2ccccc2)CCCC[S+]1[O-] (some centres not stated) | 
32 | 8 |  | CCCC/N=C(\S)[C@]1(c2cccnc2)CCCC[S+]1[O-] (some centres not stated) | 1.5
33 | > 30 |  | N#C[C@]1(c2cccnc2)CCCC[S+]1[O-] (some centres not stated) | 
34 | 2 |  | C/N=C(\S)[C@]1(c2ccc3ccccc3c2)CCCC[S+]1[O-] (some centres not stated) | 
35 | > 30 |  | COC(=N)[C@]1(c2cccnc2)CCCC[S+]1[O-] (some centres not stated) | 
36 | > 30 |  | N/N=C(\S)[C@]1(c2cccnc2)CCCC[S+]1[O-] (some centres not stated) | 
37 | > 30 |  | C/N=C(\S)[C@]1(c2cccnc2)CCCS1 | 
38 | > 30 |  | C/N=C(\S)[C@]1(c2cccnc2)CCCO1 | 
39 |  | 0.7 | C/N=C(/S)[C@]1(c2cccnc2)CCCC[S@@+]1[O-] (stereo in doubt; 8a) [APRIKALIM] | 
40 | 7 |  | C/N=C(\S)[C@]1(c2cccc(F)c2)CCCC[S+]1[O-] (some centres not stated) | 
41 | 12 |  | C/N=C(\S)[C@]1(c2cccc(C(N)=O)c2)CCCC[S+]1[O-] (some centres not stated) | 
42 | 4 |  | C/N=C(\S)[C@]1(c2cnc(-c3ccccc3)s2)CCCC[S+]1[O-] (some centres not stated) | 
43 | > 30 |  | C/N=C(\S)C1(c2cccnc2)SCCCS1 | 
44 | > 30 |  | C/N=C(\S)[C@]1(c2cccc(C(=O)O)c2)CCCC[S+]1[O-] (some centres not stated) | 
45 | > 30 |  | C/N=C(/S)[C@]1(c2cccnc2)CCCCS1(=O)=O | 
